Apaf-1 inh – inhibitors of human Apaf-1 apoptosome, primary screen, biochemical, DEVD-Rh110 fluorescence, uHTS | reconstituted apoptosome caspase-3 activity | hit rate 0.71% among 330,000 | inhibition, % at 20 µM | Apoptotic protease-activating factor 1 (Homo sapiens), O14727; active = inhibition of at least 40% at 20 µM;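 note: plate controls were DMSO wells for no effect and DEVD-CHO caspase inhibitor wells for full effect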
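Material: reconstituted apoptosome with Apaf-1, cytochrome c, caspase-9, procaspase-3, dATP / Buffer or medium: pH 7.5 Hepes buffer with CHAPS, BSA, DTT / Also added: cytochrome c with DEVD-Rh110 / Schedule: compound with Apaf-1, dATP, procaspase-3 30 min, then 50 min reaction, room temperature / Technique: rhodamine 110 fluorescence at Ex 480/Em 540 nm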
MEKK3 PB1 HTS – modulators of MEKK3-MEK5 PB1 binding, primary screen, biochemical, wildtype MEKK3, multiplex bead flow cytometry, Alexa488-MEK5; binding response (% of control), % at 10 µM; hit rate 1.4% among 290,000; Mitogen-activated protein kinase kinase kinase 3 (Homo sapiens), Q99759; bead-based flow cytometry, Alexa488-MEK5 binding to MEKK3; actives lie on both sides; 0 = blocked by unlabeled MEK5, 100 = vehicle;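 active = binding response more than 3 SD above or below the average of its plate-row segment, actives on both sides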;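 note: Alexa488 bead fluorescence after subtracting the streptavidin-only scavenger bead signal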
UBC13 polyUb – UBC13 polyubiquitin chain formation inhibitors, primary screen, biochemical, TR-FRET, uHTS. inhibition, % at 20 µM. AID 485273, 2010. Ubiquitin-conjugating enzyme E2 N (Homo sapiens), P61088. hit rate 0.47% among 330,000; in the data active = inhibition above about 45%, passing the limit was not always enough
MEKK2mut PB1 HTS – MEK5 binding signal on mutant MEKK2 PB1, primary screen, biochemical, multiplex bead flow cytometry, Alexa488-MEK5; percent response, % at 10 µM; hit rate 0.35% among 290,000; Alexa488-MEK5 binding to MEKK2 mutant; in the data active = percent response above about 24%, passing the limit was not always enough
MEKK2wt PB1 HTS – modulators of MEK5 binding to wildtype MEKK2, primary screen, biochemical, multiplex bead flow cytometry, Alexa488-MEK5 | AID 1531, 2009 | Alexa488-MEK5 binding to MEKK2 WT; actives lie on both sides | binding response (% of control), % at 10 µM | Mitogen-activated protein kinase kinase kinase 2 (Homo sapiens), Q9Y2U5 | hit rate 1.1% among 290,000; in the data active = binding response below about 67% or above about 130%
Pemphigus Ab inh – inhibitors of pemphigus antibody binding to DSG3, primary screen, biochemical, bead-based, flow cytometry, scFv-GFP | hit rate 0.48% among 310,000 | Desmoglein-3 (Homo sapiens), P32926 | binding (percent of control), % at 10 µM | DSG3-coupled beads, scFv-anti-DSG3-GFP binding; hits give low values;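 active = binding more than 3 SD below its plate's average and above zero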;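 note: hits lower antibody fragment binding to DSG3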
An asterisk follows results filed as active; . = not tested or not shown; [ ] = remark or other dose. The list is not random: actives were taken first. Their share in the collection is about 3.2%.

SMILES | Apaf-1 inh | MEKK3 PB1 HTS | UBC13 polyUb | MEKK2mut PB1 HTS | MEKK2wt PB1 HTS | Pemphigus Ab inh
CCOc1ccccc1NC(=O)C(=O)N/N=C/c1ccc([N+](=O)[O-])cc1 | -28.0 | 96.0 | -8.9 | -1.0 | 100.0 | 93.2*
CSc1cccc(NC(=O)c2nnn(CC(=O)Nc3cc(C)cc(C)c3)c2N)c1 | -6.6 | 102.0 | -2.6 | 1.0 | 100.0 | 96.4
COc1ccc(N(C)C(=O)CCC(=O)Nc2ccc3nc(N4CCOCC4)cc(C)c3c2)c(OC)c1 | 11.4 | 103.0 | 8.1 | 3.0 | 98.0 | 89.4*
O=C(Cn1cnc2ccccc2c1=O)c1ccc(OC(F)F)cc1 | 6.9 | 101.0 | 3.0 | -1.0 | 98.0 | 38.6*
O=C(Nc1ccc(F)cc1)Nc1ccc([N+](=O)[O-])cn1 | -18.7 | 100.0 | 2.3 | -2.0 | 97.0 | 54.3*
COc1ccc(C(=O)Nc2ccc(N3CCCC3)cc2)cc1 | 22.0 | 102.0 | -4.4 | 9.0 | 102.0 | 147.4
CSCc1ccc(C(=O)NC2CC(C)(C)Cc3c2cnn3-c2ccc(F)cc2)o1 (stereo not drawn) | 1.1 | 104.0 | 5.8 | 1.0 | 101.0 | 99.0
CCOC(=O)C1(Cc2ccccc2C)CCCN(C(=O)c2ccoc2)C1 (stereo not drawn) | 2.3 | 99.0 | -4.1 | -5.0 | 95.0 | 107.1
COc1ccc(C(=O)NC(=S)Nc2ccc(N3CCCC3)cc2)cc1 | 11.5 | 102.0 | -4.3 | 1.0 | 103.0 | 18.9*
O=C(NCCc1c[nH]c2ccccc12)C(=O)Nc1ccccc1 | 13.1 | 72.0 | 7.1 | 1.0 | 83.0 | 64.0*
Cc1cccc(N(CC(N)=O)C2SC(=O)N(c3ccccc3)C2=O)c1 (stereo not drawn) | -11.2 | 99.0 | 3.8 | 0.0 | 97.0 | 93.1
CCCn1c(C)cc(-c2csc(N)n2)c1C | 20.5 | 88.0 | -1.0 | -2.0 | 93.0 | 97.1
CC1CCCCC1NC(=O)COC(=O)c1c2c(nc3ccccc13)/C(=C/c1ccco1)CC2 (stereo not drawn) | . | 98.0 | . | -2.0 | 90.0 | 77.5*
Cc1cc(-n2nc(C)cc2C)nc(NS(=O)(=O)c2ccccc2Cl)n1 | 3.9 | 101.0 | 1.3 | 34.0 | 21.0* | .
COc1ccc(OCC(=O)OCC(=O)Nc2ccc3[nH]c(=O)[nH]c3c2)cc1 | -24.4 | . | 5.1 | . | . | 97.7
Cc1cccc(-c2cc3nc4c(c(N5CCOCC5)n3n2)CCCC4)c1 | 28.6 | 94.0 | 2.9 | -3.0 | 97.0 | 121.0
O=C(CSc1nnc2c(Cl)cc(C(F)(F)F)cn12)Nc1ccc2c(c1)OCO2 | 6.8 | 87.0 | -12.0 | -6.0 | 87.0 | 87.1
O=C(NCCCN1CCN(Cc2ccccc2)CC1)C1CCN(c2nnc(-n3cccc3)s2)CC1 | 18.2 | 111.0 | 32.8 | 56.0* | 197.0* | 117.2
CCCCn1c(N)c(N(CC)C(=O)C(c2ccccc2)c2ccccc2)c(=O)[nH]c1=O | -5.3 | 82.0 | -3.9 | 64.0* | 100.0 | 101.5
Cc1nc2ccccc2c2ncccc12 | 1.7 | 101.0 | -4.4 | 1.0 | 105.0 | 120.6
CCCCC(=O)NCCNc1nc2c(c(=O)n(C)c(=O)n2C)n1Cc1ccc(F)cc1 | 0.1 | 104.0 | 5.0 | 1.0 | 101.0 | 103.1
COc1cccc(NC(=O)c2cc3ccccc3oc2=O)c1 | -5.1 | 106.0 | -3.3 | 3.0 | 103.0 | 107.5
N/C(Cc1ccc([N+](=O)[O-])cc1)=N\OC(=O)COc1ccccc1Cl | 4.2 | 110.0 | 1.9 | 1.0 | 105.0 | .
CCN(CC)CCN(C(=O)c1ccccc1OC)c1nc2ccc(F)cc2s1 | -4.0 | 107.0 | 3.4 | 10.0 | 120.0 | 107.0
COc1cccc(CCN2CCC(CNS(=O)(=O)c3cc(-c4cc(C)no4)ccc3C)CC2)c1 | 6.4 | 103.0 | 11.0 | 23.0 | 140.0* | 107.1
SMILES | Apaf-1 inh | MEKK3 PB1 HTS | UBC13 polyUb | MEKK2mut PB1 HTS | MEKK2wt PB1 HTS | Pemphigus Ab inh
Cc1cc(C)nc(SCC(=O)N2CCCCC2)n1 | -3.0 | 91.0 | 5.5 | 14.0 | -2.0* | 109.7
COc1ccccc1N1CCN(CCCNC(=O)C2CCCN(c3ncnc4c3nc3n4CCCCC3)C2)CC1 (stereo not drawn) | 12.2 | 103.0 | 23.3 | 21.0 | 136.0* | .
COc1ccc(C(CNC(=O)c2oc3cc(Br)ccc3c2C)N2CCCCC2)cc1 (stereo not drawn) | 24.7 | 107.0 | 20.5 | 30.0* | 141.0* | 115.1
O=C(O)c1ccc(/C=N/N2CCN(C3c4ccccc4-c4ccccc43)CC2)cc1 | 14.2 | 96.0 | -19.5 | 0.0 | 94.0 | 97.5
NS(=O)(=O)c1ccc(CNC(=O)c2ccc3ccccc3n2)cc1 | -4.8 | 105.0 | 6.4 | 5.0 | 103.0 | 78.5
NC1=C(Br)C(=O)c2ccccc2C1=O | 70.9* | 97.0 | -360.1 | 2.0 | 97.0 | 97.0
COc1ccc(OC)c(S(=O)(=O)Nc2cccc3ccccc23)c1 | -3.5 | . | 2.1 | . | . | 104.8
COc1cc(O)c(CCO)c2c1C(=O)C[C@@H](C)O2 | -0.2 | 87.0 | -8.1 | -16.0 | -9.0* | 104.2
CCNC(=O)CP(=O)(c1ccccc1)c1ccccc1 | -6.9 | 106.0 | 1.8 | 8.0 | 109.0 | 73.1*
Cc1nc2sccn2c(=O)c1S(=O)(=O)NCCc1ccc(Cl)cc1 | 1.3 | 100.0 | 5.0 | 3.0 | 104.0 | -7.6*
Cc1ccc(NCCC(=O)c2ccc(Cl)cc2)cc1 | -7.1 | 103.0 | 7.7 | 4.0 | 107.0 | 96.7
O=C(COC(=O)C1C2CC3OC(=O)C1C3C2)Nc1cccc(Cl)c1 (stereo not drawn) | 3.4 | 103.0 | 2.7 | 1.0 | 104.0 | 92.9
COc1ccc(S(=O)(=O)N(C)C[C@@H]2OCc3cnnn3CCCC(=O)N([C@@H](C)CO)C[C@@H]2C)cc1 | . | . | . | . | . | 104.4
CCC(=O)NC(c1ccco1)c1cc(Cl)c2ccccc2c1O (stereo not drawn) | 4.8 | . | 35.4 | . | . | 99.9
COCCCNC(=O)c1c(N)n(/N=C/c2cccs2)c2nc3ccccc3nc12 | 11.6 | 87.0 | 13.7 | -3.0 | 88.0 | 79.0*
O=C1NC2=C(CCc3ccccc32)C(c2ccc(Br)cc2)N1 (stereo not drawn) | 69.1* | 63.0 | -14.8 | -6.0 | 67.0 | 100.6
CCOc1ccc(NCc2cccn2-c2nnc(N3CCC(C(=O)NCCCN4CCCCC4CC)CC3)s2)cc1 (stereo not drawn) | 25.1 | 104.0 | 21.9 | 24.0* | 133.0 | 98.0
CC1CC(C)CN(C(=O)CCCNC(=O)c2ccc(Cl)cc2)C1 (stereo not drawn) | 6.1 | 100.0 | -0.7 | 2.0 | 101.0 | .
OC1CCN(c2cc(-c3ccccc3)nc3cc(-c4ccc(F)cc4)nn23)CC1 | -0.5 | 102.0 | 25.5 | -4.0 | 95.0 | 93.7
COCCCNC(=S)NC1CC2CCCC(C1)N2Cc1cccs1 (stereo not drawn) | -18.2 | 79.0 | 7.5 | -9.0 | 87.0 | 111.2

Bioassay records from PubChem.
